# PGC1a acetyl inh: inhibitors of PGC1a acetylation signal, primary screen, cell-based, U2OS, AlphaScreen, inhibitor mode; AlphaScreen anti-acetyl-lysine; with virally co-expressed GCN5 acetyltransferase; inhibition, % at 15.6 µM; 350,000 tested, 0.17% active; AID 651687, 2012;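 active = every replicate shows inhibition of at least 40%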;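 also: 0% = neutral control wells and 100% = positive control wells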
# CAL PDZ FP-1: untagged CAL PDZ binding inhibitors, primary screen, biochemical, fluorescence polarization, HTS; purified CAL PDZ, TMR-peptide fluorescence polarization, 1 h; inhibition, % at 24.9 µM; 300,000 tested, 0.92% active; AID 602252, 2012;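 active = mean inhibition of at least 30% with at least half of replicates also reaching 30%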;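 also: 0% = DMSO neutral control and 100% = excess unlabeled competitor peptide PRC23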
# F508del corr: F508del CFTR correction, initial screen, CFBE line, single point. AID 720511, 2013. 350,000 tested, 0.36% active. CFBE cells, YFP halide quenching; stimulated with forskolin plus potentiator P3; % fluorescence drop versus neutral controls. activity (quench increase), % at 7.58 µM;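 active = mean added fluorescence quench of at least 8% versus neutral control, with both replicates also reaching 8%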;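 also: cells transiently co-express mutant CFTR-F508del with the halide-sensitive YFP; corrector assay measuring rescue of mutant channel to the surface after 24 h compound exposure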
# CAL PDZ FP-2: CAL PDZ peptide-binding inhibitors, primary screen, biochemical, fluorescence polarization, Cer-tagged CAL PDZ, HTS; Golgi-associated PDZ and coiled-coil motif-containing protein (Homo sapiens), Q9HD26; purified CAL PDZ, TMR-peptide fluorescence polarization, 1 h; inhibition, % at 20 µM; 330,000 tested, 0.02% active;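 active = highest replicate inhibition of at least 40%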;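 also: plate controls were DMSO neutral control wells for no effect and unlabeled competitor peptide control wells for full effect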
#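 System: tagged CAL PDZ domain. Schedule: 1 h room-temperature incubation prior to read. Signal: fluorescence polarization (mP). Measure: percent inhibition from loss of millipolarization.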
# ARNT TACC3 PPI: disruptors of ARNT/TACC3 protein interaction, primary screen, biochemical, AlphaScreen, single concentration; 390,000 tested, 0.66% active; Transforming acidic coiled-coil-containing protein 3 (Homo sapiens), Q9Y6A5; AlphaScreen His-ARNT PAS-B/GST-TACC3 binding, luminescence; TACC3 fragment carries E629A point mutation; inhibition, % at 9.99 µM;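 active = mean inhibition of replicates at least 50% and at least half of replicates each reaching 50%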;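 also: 0% = complete ARNT plus TACC3 wells and 100% = ARNT alone without TACC3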
# miR122 inh: miR-122 Renilla sensor signal increase in Huh7, primary screen, miR-122 inhibitor project, cell-based, single point, plate reader; Huh7 miR-122 Renilla luciferase sensor, 48 h; neutral wells = 0, positive control = 100; activation (reporter increase), % at 12.5 µM; 340,000 tested, 0.3% active;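 active = mean replicate activation score at least 90 and every replicate individually at or above 90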;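 also: higher luciferase means less miR-122 activity so hits act as miR-122 inhibitors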
# ARNT Alpha ctr-1: AlphaScreen signal interference compounds, dose response, artefact control for ARNT-TACC3 interaction inhibitor project, biochemical, luminescence, cherry-pick; shares compounds with ARNT TACC3 PPI; His-ARNT PASB-GST AlphaScreen artifact counter-screen; AC50, µM (series often up to 68 µM), inactives show at the top dose activity change, negative = signal decrease; 1,200 tested, 50% active; AID 651705, 2012;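 active = every separate test run was called active for a drop in luminescence, with AC50 within twice the top valid dose, actives reach about 71 µM in these data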
# ARNT Alpha ctr-2: AlphaScreen signal interference by compounds, dose response, artefact control for ARNT/TACC3 disruptor project, biochemical, dual-tagged ARNT, dry powder | shares compounds with ARNT TACC3 PPI | Dual-tagged His-ARNT PASB-GST AlphaScreen artifact counter-screen | AC50, µM | 45 tested, 70% active | AID 720564, 2013;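 active = luminescence drop, with half-maximal potency fitted within twice the sample's top valid dose, cut at about 70 µM in these data; inactive = the rest, including signal moving the wrong way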
# * hit, by the source's call; / = not tested or not shown; [ ] = another dose, or the depositor's remark. Only some compounds are listed: those with a hit (about 1.7% of all), similar ones and a draw of the others.
SMILES,PGC1a acetyl inh,CAL PDZ FP-1,F508del corr,CAL PDZ FP-2,ARNT TACC3 PPI,miR122 inh,ARNT Alpha ctr-1,others
Cc1ccccc1C(=O)Nc1nnc(-c2ccco2)o1,3,0,-4,-1,62*,/,-33%,
CS(=O)(=O)c1ccccc1-c1nnc(NC(=O)c2ccc3ncsc3c2)o1,27,0,-5,-2,50*,2,-38%,
O=C(Cc1ccccc1)NC(c1ccco1)c1ccc2cccnc2c1O (stereo not given),/,/,/,/,/,/,/,ARNT Alpha ctr-2=8.7*
Cc1cc(C(=O)Nc2cccc3c2O[C@H](CN(C)Cc2ccc(C(F)(F)F)cc2)[C@@H](C)CN([C@@H](C)CO)C3=O)n(C)n1,-4,/,-1,/,2,82[16.7 µM],/,
CCNC(=O)C[C@@H]1CC[C@@H]2[C@H](COc3ccc(NC(=O)c4ccccc4)cc3C(=O)N2C)O1,3,/,0,/,3,17[16.7 µM],/,
CCOc1ccc(Nc2cc3n(c(=O)n2)CCc2cc(OC)c(OC)cc2-3)cc1,0,-7,3,0,43*,-5,-16%,
COc1ccccc1NC(=O)N[C@H]1CC[C@H](CCNS(=O)(=O)c2ccccc2)O[C@@H]1CO,-4,/,0,/,/,-2[16.7 µM],/,
CN1C(=O)c2cc(NC(=O)Cc3ccccc3)ccc2OC[C@@H]2O[C@H](CC(=O)O)CC[C@H]21,3,/,0,/,-6,-25[16.7 µM],/,
Cn1cnc(S(=O)(=O)N2CC[C@H]3[C@H](CO)Nc4ccc(-c5ccccc5)cc4[C@H]32)c1,-10,/,-1,/,4,-2[16.7 µM],/,
O=C(Nc1ccc2c(c1)[C@@H]1C[C@H](CC(=O)N3CCc4ccccc4C3)O[C@@H](CO)[C@@H]1O2)c1ccc2c(c1)OCO2,-1,/,-4,/,51*,-6[16.7 µM],49µM*,
C[C@H]1CCCCO[C@@H](CN(C)S(=O)(=O)c2cccs2)[C@@H](C)CN([C@@H](C)CO)C(=O)c2cc(N(C)C)ccc2O1,-24,/,0,/,/,-7[16.7 µM],/,
COc1cccc(CNc2nc(-c3ccccn3)nnc2-c2ccccc2)c1,/,/,/,/,/,/,1.6µM*,
C/C=C/c1ccc([C@@H]2[C@@H](CO)N(Cc3ccccn3)[C@H]2CNC(C)=O)cc1,1,/,-2,/,5,-7[16.7 µM],/,
NC1=NN=C(N2N=C(c3ccco3)CC2(O)C(F)(F)F)n2ncnc2C1 (stereo not given),-1,-2,-3,-1,73*,/,-22%,
CC(C)C(=O)NC(c1ccco1)c1ccc2cccnc2c1O (stereo not given),16,-3,/,-1,53*,-34,29µM*,ARNT Alpha ctr-2=9.4*
CCOc1ccc(C(c2c(C)[nH][nH]c2=O)c2c(C)[nH][nH]c2=O)cc1OC,-2,/,/,0,6,-4,/,
CN(C)c1ccc2c(c1)[C@@H]1C[C@H](CC(=O)O)O[C@@H](CO)[C@@H]1O2,3,/,-2,/,1,-3[16.7 µM],/,
CC(C)C(=O)NC(c1ccco1)c1cc(Cl)c2cccnc2c1O (stereo not given),/,/,/,/,/,/,/,ARNT Alpha ctr-2=43*
c1ccc(-c2nnc(-c3ccccn3)nc2Nc2cnc3ccccc3n2)cc1,/,/,/,/,/,/,0.76µM*,
C[C@@H]1CCCCO[C@@H](CN(C)C(=O)NC2CCCCC2)[C@H](C)CN([C@H](C)CO)C(=O)c2cc(NC(=O)C3CCCCC3)ccc2O1,18,/,0,/,-4,-16[16.7 µM],/,
C[C@@H]1CN([C@@H](C)CO)C(=O)c2cc(NC(=O)C3CCCCC3)ccc2O[C@@H](C)CCCCO[C@H]1CN(C)C(=O)Cc1ccccc1,-14,/,2,/,-3,1[16.7 µM],/,
CCCC(=O)Nc1ccc2c(c1)C(=O)N(C)C[C@@H](OC)[C@H](C)CN(S(=O)(=O)c1cn(C)cn1)[C@@H](C)CO2,1,/,0,/,-15,/,/,
COc1cc(-c2cc(=O)c3ccc(O)cc3o2)cc(OC)c1OC,-15,/,1,/,/,1,/,
Cc1cc(C)c(C(N)=O)c(Nc2cccc3ccccc23)n1,28,-4,/,/,68*,-6,-9%,
CC(=O)N1CN(Cc2ccccn2)Cc2c1sc1c2CCCC1,14,-3,/,-1,71*,0,-15%,
SMILES,PGC1a acetyl inh,CAL PDZ FP-1,F508del corr,CAL PDZ FP-2,ARNT TACC3 PPI,miR122 inh,ARNT Alpha ctr-1,others
C[C@H]1CN([C@@H](C)CO)C(=O)Cc2cc(NC(=O)c3ccncc3)ccc2O[C@H]1CN(C)CC1CCCCC1,1,/,-1,/,-3,-10[16.7 µM],/,
C[C@H](CO)N1C[C@H](C)[C@H](CN(C)S(=O)(=O)c2cccs2)Oc2ccc(NC(=O)Cc3cn(C)c4ccccc34)cc2C1=O,0,/,-4,/,-3,-2[16.7 µM],/,
CC(C)CC(=O)NC(c1cccs1)c1ccc2cccnc2c1O (stereo not given),12,-4,/,0,/,9,/,ARNT Alpha ctr-2=7*
C[C@@H]1CN([C@H](C)CO)S(=O)(=O)c2ccc(-c3ccccc3)cc2O[C@H]1CN(C)S(C)(=O)=O,-7,/,-2,/,14,-3[16.7 µM],/,
COc1ccc(S(=O)(=O)N(C)C[C@@H]2OCCCC[C@H](C)Oc3ccc(NS(=O)(=O)c4ccc(F)cc4)cc3C(=O)N([C@@H](C)CO)C[C@@H]2C)cc1,-18,/,-1,/,-7,-5[16.7 µM],/,
Cc1ccc(CSc2nc3nc(C)cc(C)n3n2)cc1,/,-3,2,0,3,2,/,
COc1cc2c(cc1OC)C(c1ccc(Br)cc1)NCC2 (stereo not given),14,/,2,/,/,-5,/,

# Assay outcomes as filed in PubChem.
